Results on twelve molecules are retold here after ChEMBL document CHEMBL1137695, “Towards an efficient prodrug of the alkylating metabolite monomethyltriazene: synthesis and stability of N-acylamino acid derivatives of triazenes” (Eur J Med Chem, 2009).

Each structure is given as a SMILES string.

Series [1] can be described thus: Stability in phosphate buffer assessed as half life at pH 7.7 by HPLC. In kind it is physicochemical. An outline of the steps:
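Incubation at 37 °C in 0.066 M pH 7.7 isotonic phosphate buffer. Samples injected directly onto HPLC (acetonitrile:water 20:80 to 50:50, detection 290 nm). Half-life calculated from decline in substrate concentration; mean of at least 2 determinations ± SD.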

A short description of series [2]: Stability in 80% human plasma assessed as half life by HPLC. It is filed as ADME, cell-free. The method in brief: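 Plasma pooled from seven healthy donors, stored at −18 °C. Incubation at 37 °C in 80% plasma diluted with 0.066 M pH 7.4 isotonic phosphate buffer. Aliquots taken over time, diluted with acetonitrile, centrifuged, supernatant analysed by HPLC at 290 nm. t1/2 fitted from substrate loss; mean of at least 3 determinations ± SD.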

Series [3] can be described thus: Octanol-phosphate buffer partition coefficient at pH 7.4 by HPLC. It is filed as physicochemical. An outline of the steps: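 Octanol and pH 7.4 phosphate buffer, each pre-saturated with the other, at 25 °C. Compound dissolved in octanol, then shaken with buffer for 30 min to equilibrium. Each phase analysed separately by HPLC (acetonitrile:water 20:80 to 50:50, 290 nm). P taken as ratio of octanol to buffer peak areas. Mean of at least 3 determinations ± SD.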

Broadly, the half-life is the time needed for the level to fall by half in the phase considered. By logD is commonly meant lipophilicity at a set pH, counting ionised and neutral species. Higher therefore signals higher lipophilicity.

As for `CC(=O)NCC(=O)N(C)/N=N/c1ccc(C#N)cc1`, the half-life in series [1] is 7.6 h; in series [2], 1.2 h. The molecule also gave a logD in series [3] of 1.1.
Consider `CC(=O)N[C@@H](C)C(=O)N(C)/N=N/c1ccc(Br)cc1`, for which the half-life in series [1] is 25.5 h; in series [2], 5.7 h. In addition, the logD in series [3] is 2.8.
For `CCC(=O)N[C@@H](C)C(=O)N(C)/N=N/c1ccc(C#N)cc1` the same measures were 10.1 h, 1.3 h and 1.87.
On to `CCCC(=O)N[C@@H](C)C(=O)N(C)/N=N/c1ccc(C#N)cc1`, for which the results for the half-life in series [1] and in series [2] were 9.1 h and 1.1 h, respectively. Also, the logD in series [3] is 2.28.
In the case of `CC(=O)N[C@@H](C)C(=O)N(C)/N=N/c1ccc(C)cc1`, the half-life in series [1] is 46.5 h; in series [2] it was 15.1 h. In series [3], this molecule displayed a logD of 2.45.
For `C[C@H](NC(=O)c1ccccc1)C(=O)N(C)/N=N/c1ccc(C#N)cc1` the same measures were 9.2 h, 1.6 h and 3.04.
Taken in the same sequence, the figures for `CC(=O)N[C@@H](C)C(=O)N(C)/N=N/c1ccc(C(C)=O)cc1` were 13.9 h, 2.3 h and 1.51.
As for `CC(=O)N[C@@H](C)C(=O)N(C)/N=N/c1ccc(C(N)=O)cc1`, the half-life in series [1] is 18.4 h; in series [2] it was 7.6 h. Moreover, in series [3], the logD is 0.69.
Taken in the same sequence, the figures for `CC(=O)N[C@@H](C)C(=O)N(C)/N=N/c1ccc(C#N)cc1` were 9.8 h, 1 h and 1.41.
Taken in the same sequence, the figures for `CC(=O)N[C@H](C(=O)N(C)/N=N/c1ccc(C#N)cc1)C(C)C` were 84.3 h, 5.7 h and 2.18.
For `CCOC(=O)c1ccc(/N=N/N(C)C(=O)[C@H](C)NC(C)=O)cc1` the same measures were 15.7 h, 4.6 h and 2.52.
In the case of `CC(=O)N[C@@H](Cc1ccccc1)C(=O)N(C)/N=N/c1ccc(C#N)cc1`, the half-life is 13.9 h in series [1] and 2.4 h in series [2]. Further, the logD in series [3] is 2.76.
